Columns and labels:
[1] = folding enthalpy; higher = less favourable; fluorescence melt of hairpins on a sequencing array, two-state fit; conditions: sodium 0.088 M
Procedure, shortened: (§1)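 Folding enthalpy and melting temperature were estimated with bootstrapped two-state fits and combined across four replicates by inverse-variance weighting, with fitted temperatures raised by 9.35 °C to match UV melts. The data were Cy3 fluorescence of library hairpins, with annealed Cy3 and quencher oligos, on a sequenced MiSeq flow cell in 50 mM Na-HEPES pH 8.0, 25 mM NaCl, imaged in 2.5 °C steps up to 60 °C and normalised to pre-quench Cy3 and control constructs.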

[2] = melting temperature; fluorescence melt of hairpins on a sequencing array, two-state fit, raised by 9.35 °C to match UV melts; conditions: sodium 0.088 M
Procedure, shortened: as §1

Row | Sequence | folding enthalpy [1] [kcal/mol] | Tm [2] [°C]
1 | GATCATAAGGATGATC ((((((....)))))) | -32.5 | 45.3
2 | GATCATAATATGATC ((((((...)))))) | -30.7 | 46.3
3 | GATCATAATGATGATC ((((((....)))))) | -29.9 | 45.6
4 | GATCATACAAATGATC ((((((....)))))) | -33.6 | 44.6
5 | GATCATACAATGATC ((((((...)))))) | -39.5 | 48.4
6 | GATCATACCATGATC ((((((...)))))) | -40.3 | 48.9
7 | GATCATACCGATGATC ((((((....)))))) | -35.7 | 46.9
8 | GATCATACCTATGATC ((((((....)))))) | -41.5 | 48.6
9 | GATCATACGCATGATC ((((((....)))))) | -37 | 48
10 | GATCATACTATGATC ((((((...)))))) | -35.7 | 48.1
11 | GATCATACTCATGATC ((((((....)))))) | -34 | 46.7
12 | GATCATAGACATGATC ((((((....)))))) | -34.4 | 45.7
13 | GATCATAGCTATGATC ((((((....)))))) | -47.4 | 50.7
14 | GATCATAGGGATGATC ((((((....)))))) | -34.1 | 47.3
15 | GATCATATAAATGATC ((((((....)))))) | -29.9 | 43.7
16 | GATCATATGATGATC ((((((...)))))) | -31.3 | 48.1
17 | GATCATATGCATGATC ((((((....)))))) | -40.4 | 48.2
18 | GATCATATTATGATC ((((((...)))))) | -35.9 | 48.6
19 | GATCATATTGATGATC ((((((....)))))) | -31.9 | 47.3
20 | GATCATCAAAATGATC ((((((....)))))) | -33.3 | 45
21 | GATCATCAACATGATC ((((((....)))))) | -28.6 | 42.6
22 | GATCATCCAAATGATC ((((((....)))))) | -36.9 | 46.3
23 | GATCATCCGAATGATC ((((((....)))))) | -30.3 | 47.2
24 | GATCATCGAAATGATC ((((((....)))))) | -29 | 44.2

Row | Sequence | folding enthalpy [1] [kcal/mol] | Tm [2] [°C]
25 | GATCATCGCGATGATC ((((((....)))))) | -48.5 | 59.7
26 | GATCATCGGATGATC ((((((...)))))) | -36.9 | 45.9
27 | GATCATCGGGATGATC ((((((....)))))) | -44 | 53.5
28 | GATCATCGTAATGATC ((((((....)))))) | -39.5 | 48.5
29 | GATCATCGTATGATC ((((((...)))))) | -32.8 | 48.5
30 | GATCATCGTGATGATC ((((((....)))))) | -38.4 | 57.8
31 | GATCATCTAGATGATC ((((((....)))))) | -43.8 | 52.7
32 | GATCATCTGCATGATC ((((((....)))))) | -36 | 46.2
33 | GATCATGAAATGATC ((((((...)))))) | -40.9 | 58.9
34 | GATCATGACATGATC ((((((...)))))) | -40.3 | 49.7
35 | GATCATGACGATGATC ((((((....)))))) | -40.3 | 50.8
36 | GATCATGCCATGATC ((((((...)))))) | -40 | 50.9
37 | GATCATGGACATGATC ((((((....)))))) | -40.7 | 54.3
38 | GATCATGGATATGATC ((((((....)))))) | -37.9 | 54.1
39 | GATCATGGCAATGATC ((((((....)))))) | -41.9 | 56.7
40 | GATCATGGGATGATC ((((((...)))))) | -30.7 | 44.6
41 | GATCATGGTAATGATC ((((((....)))))) | -41.1 | 56.2
42 | GATCATGTAGATGATC ((((((....)))))) | -38.9 | 51
43 | GATCATGTCCATGATC ((((((....)))))) | -42.5 | 54.8
44 | GATCATGTGCATGATC ((((((....)))))) | -32.3 | 50.3
45 | GATCATGTGTATGATC ((((((....)))))) | -41.9 | 48.4
46 | GATCATGTTAATGATC ((((((....)))))) | -40.5 | 56.2
47 | GATCATGTTTATGATC ((((((....)))))) | -39.1 | 50
48 | GATCATTACAATGATC ((((((....)))))) | -37.9 | 49.7

— the array DNA melting data of Ke et al. (doi:10.1101/2024.01.08.574731)
